From ChEMBL document CHEMBL3352259, “Benzimidazole--ibuprofen/mesalamine conjugates: potential candidates for multifactorial diseases” (Eur J Med Chem, 2015)

Columns and labels:
[1] = test system: Mus musculus; assay: Immunomodulatory activity in albino mouse assessed as change in carbon clearance index at 150 umol/kg, po for 5 days followed by carbon ink challenge; assay type: functional
How it was run: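 Albino mice (18-22 g), 6 per group, 150 µmol/kg p.o. daily for 5 days (control 0.5% SCMC, 0.3 mL). Carbon ink suspension (10 µL/g) given via tail vein 48 h later. Retro-orbital blood at 3 and 15 min, 25 µL into 2 mL 0.1% Na2CO3, OD read. K = (ln OD1 − ln OD2)/12. Mean ± SD.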

[2] = test system: Rattus norvegicus; assay: Antiinflammatory activity against carrageenan-induced ip dosed Wistar rat paw edema model assessed as inhibition of edema administered 30 mins prior to carrageenan challenge measured after 60 mins; assay type: functional
How it was run: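 Wistar rats (150-200 g, either sex), 150 µmol/kg i.p. 30 min before subplantar carrageenan; vehicle control 0.5% SCMC. Paw volume read at 0, 30, 60, 120, 180 min. % oedema inhibition = 100 − [(treated paw volume/control paw volume) × 100].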

[3] = test system: Mus musculus; assay: Immunomodulatory activity in albino mouse assessed as change in humoral antibody titre at 150 umol/kg, po for 7 days followed by sheep RBC challenge measured on day 14; assay type: functional
How it was run: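 Albino mice, 6 per group, 150 µmol/kg p.o. for 7 days. On day 7, challenged i.p. with 0.1 mL sheep RBC suspension (about 1×10^8 cells per 0.1 mL, saline-washed). Retro-orbital blood taken on day 14, serum separated at 2500 rpm for 10 min, and antibody titre determined by microtitre haemagglutination. Mean ± SD.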

[4] = test system: Rattus norvegicus; assay: Antioxidant activity in Wistar rat assessed as catalase level measured per mg of protein at 150 umol/kg, po administered for 3 days measured on day 4 (reference value: 22.14 +/- 1.19 umol); assay type: functional
[5] = test system: Rattus norvegicus; assay: Antioxidant activity in Wistar rat assessed as GSH level measured per 100 mg of protein at 150 umol/kg, po administered for 3 days measured on day 4 (reference value: 184.10 +/- 4.19 umol); assay type: functional
[6] = test system: Rattus norvegicus; assay: Antioxidant activity in Wistar rat assessed as thiobarbituric acid reactive substance level measured per mg of protein at 150 umol/kg, po administered for 3 days measured on day 4 (reference value: 3.72 +/- 00.23 nmol); assay type: functional
[7] = test system: Rattus norvegicus; assay: Gastrointestinal toxicity in Wistar rat assessed as ulcer index at 150 umol/kg, po administered for 3 days measured on day 4 (reference value: 0.33 +/-0.20); assay type: organism-based; settings: in vivo, 72 h

Compound	Activity [1] [%]	inhibition (INH) [2] [%]	Activity [3] [%]	Activity [4] [µmol]	Activity [5] [µmol]	Activity [6] [nmol]	UI [7]
CC(C)Cc1ccc(C(C)C(=O)Nc2nc3ccc([N+](=O)[O-])cc3[nH]2)cc1 (stereo not drawn)	23.5	34.3	15.3				
Nc1ccc(O)c(C(=O)Nc2nc3ccccc3[nH]2)c1	-29.4	50	-34.6				
CC(C)Cc1ccc(C(C)C(=O)O)cc1 (stereo not drawn) [IBUPROFEN]		53.8					
COc1ccc2c(c1)c(CC(=O)O)c(C)n2C(=O)c1ccc(Cl)cc1 [INDOMETHACIN]				7.79	85.2	30.41	3.17
Nc1ccc(O)c(-c2nc3ccc(C(=O)c4ccccc4)cc3[nH]2)c1	>100	62.6	69.2	16.94	153.38	8.95	1.1
CC(C)Cc1ccc(C(C)c2nc3ccc([N+](=O)[O-])cc3[nH]2)cc1 (stereo not drawn)	29.4	38	19.2				
COc1ccc2nc(NC(=O)c3cc(N)ccc3O)[nH]c2c1	-29.4	50	-34.6				
COc1ccc2nc(C(C)c3ccc(CC(C)C)cc3)[nH]c2c1 (stereo not drawn)	52.9	64.7	42.3				
CC(C)Cc1ccc(C(C)c2nc3ccccc3[nH]2)cc1 (stereo not drawn)	>100	57.1	57.6	18.26	158.6	5.9	0.92
Nc1ccc(O)c(-c2nc3ccccc3[nH]2)c1	>100	54.6	61.5	18.78	178.18	5.47	0.58
Cc1ccc2nc(-c3cc(N)ccc3O)[nH]c2c1	58.8	52.4	42.3				
Cc1ccc2nc(C(C)c3ccc(CC(C)C)cc3)[nH]c2c1 (stereo not drawn)	70.5	58	38.4				
Nc1ccc(O)c(C(=O)O)c1 [MESALAMINE]		50					
COc1ccc2nc(NC(=O)C(C)c3ccc(CC(C)C)cc3)[nH]c2c1 (stereo not drawn)	52.9	55.3	26.9				
CC(C)Cc1ccc(C(C)C(=O)Nc2nc3ccc(C(=O)c4ccccc4)cc3[nH]2)cc1 (stereo not drawn)	64.7	60.1	42.3				
Cc1ccc2nc(NC(=O)C(C)c3ccc(CC(C)C)cc3)[nH]c2c1 (stereo not drawn)	47.1	54.1	23.1				
c1ccc([C@H]2CN3CCSC3=N2)cc1 [LEVAMISOLE]	88.2		65.3				
COc1ccc2nc(-c3cc(N)ccc3O)[nH]c2c1	70.5	55.7	46.2				
Nc1ccc(O)c(-c2nc3ccc([N+](=O)[O-])cc3[nH]2)c1	41.2	42.9	23				
CC(C)Cc1ccc(C(C)c2nc3ccc(C(=O)c4ccccc4)cc3[nH]2)cc1 (stereo not drawn)	>100	68.1	61.5	14.12	131.5	11.28	0.7
Cc1ccc2nc(NC(=O)c3cc(N)ccc3O)[nH]c2c1	-35.2	48.8	-38.4				
Nc1ccc(O)c(C(=O)Nc2nc3ccc(C(=O)c4ccccc4)cc3[nH]2)c1	-17.6	52.1	-26.9				
CC(C)Cc1ccc(C(C)C(=O)Nc2nc3ccccc3[nH]2)cc1 (stereo not drawn)	76.4	53.8	38.4				
Nc1ccc(O)c(C(=O)Nc2nc3ccc([N+](=O)[O-])cc3[nH]2)c1	-41.1	36.9	-50	11.87	127.32	11.98	0.4
